Experiments:
Assay type in all cases: functional
CCRF-CEM = experiment: Growth inhibition of human CCRF-CEM cells after 48 hrs by SRB assay
Summary of the method: (§1)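 NCI-60 panel screen. Cells exposed for 48 h to five concentrations (10−4, 10−5, 10−6, 10−7 and 10−8 M). Sulforhodamine B optical density is read just before compound addition (time zero) and after 48 h, for both treated and vehicle-control wells. Percent growth is calculated against control. GI50 is the concentration giving a 50% reduction in net cell growth relative to cell numbers on day 0.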

HL-60(TB) = experiment: Growth inhibition of human HL-60(TB) cells after 48 hrs by SRB assay; conditions: HL-60, 48 h
Summary of the method: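 NCI-60 panel screen: cells were exposed to test agent at five concentrations (10−4, 10−5, 10−6, 10−7 and 10−8 M) for 48 h. Sulforhodamine B optical density was read at time zero and after exposure to compound or vehicle control, and growth percentage versus control was calculated. GI50 was taken as the concentration giving a 50% reduction in net cell growth relative to day 0 cell numbers.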

K562 = experiment: Growth inhibition of human K562 cells after 48 hrs by SRB assay; conditions: K562, 48 h; summary of the method: as §1
[1] = Growth inhibition of human MOLT4 cells after 48 hrs by SRB assay; conditions: MOLT-4, 48 h; summary of the method: as §1
[2] = Growth inhibition of human RPMI8226 cells after 48 hrs by SRB assay; conditions: RPMI-8226, 48 h; summary of the method: as §1
SR = experiment: Growth inhibition of human SR cells after 48 hrs by SRB assay
Summary of the method: (§2)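 NCI-60 panel cells; preliminary single-dose screen at 10−5 M, then five-dose testing at 10−4 to 10−8 M (tenfold steps) with 48 h exposure. SRB-stained optical density read before compound addition (time zero), after 48 h with compound, and with vehicle control. Percent growth is calculated against control. GI50 is the concentration giving 50% reduction in net growth relative to day-0 cell number.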

A549 = experiment: Growth inhibition of human A549/ATCC cells after 48 hrs by SRB assay; conditions: A549, 48 h; summary of the method: as §1
HOP-62 = experiment: Growth inhibition of human HOP62 cells after 48 hrs by SRB assay; conditions: HOP-62, 48 h; summary of the method: as §1
[3] = Growth inhibition of human HOP92 cells after 48 hrs by SRB assay; conditions: HOP-92, 48 h; summary of the method: as §1
NCI-H226 = experiment: Growth inhibition of human NCI-H226 cells after 48 hrs by SRB assay; conditions: NCI-H226, 48 h; summary of the method: as §1
NCI-H23 = experiment: Growth inhibition of human NCI-H23 cells after 48 hrs by SRB assay; conditions: NCI-H23, 48 h; summary of the method: as §1
NCI-H460 = experiment: Growth inhibition of human NCI-H460 cells after 48 hrs by SRB assay; conditions: NCI-H460, 48 h; summary of the method: as §1
NCI-H522 = experiment: Growth inhibition of human NCI-H522 cells after 48 hrs by SRB assay; conditions: NCI-H522, 48 h; summary of the method: as §1
[4] = Growth inhibition of human COLO205 cells after 48 hrs by SRB assay; conditions: COLO 205, 48 h; summary of the method: as §1
[5] = Growth inhibition of human HCC2998 cells after 48 hrs by SRB assay; conditions: HCC 2998, 48 h; summary of the method: as §1
HCT-116 = experiment: Growth inhibition of human HCT116 cells after 48 hrs by SRB assay; conditions: HCT-116, 48 h; summary of the method: as §1
HCT-15 = experiment: Growth inhibition of human HCT15 cells after 48 hrs by SRB assay; conditions: HCT-15, 48 h; summary of the method: as §1
HT-29 = experiment: Growth inhibition of human HT-29 cells after 48 hrs by SRB assay; conditions: HT-29, 48 h; summary of the method: as §1
KM12 = experiment: Growth inhibition of human KM12 cells after 48 hrs by SRB assay; conditions: KM12, 48 h; summary of the method: as §1
SW-620 = experiment: Growth inhibition of human SW620 cells after 48 hrs by SRB assay; conditions: SW-620, 48 h; summary of the method: as §2
SF-268 = experiment: Growth inhibition of human SF268 cells after 48 hrs by SRB assay; conditions: SF-268, 48 h; summary of the method: as §1
[6] = Growth inhibition of human SF295 cells after 48 hrs by SRB assay; conditions: SF-295, 48 h; summary of the method: as §1
[7] = Growth inhibition of human SF539 cells after 48 hrs by SRB assay; conditions: SF-539, 48 h; summary of the method: as §1
SNB-19 = experiment: Growth inhibition of human SNB19 cells after 48 hrs by SRB assay; conditions: SNB-19, 48 h; summary of the method: as §1
SNB-75 = experiment: Growth inhibition of human SNB75 cells after 48 hrs by SRB assay; conditions: SNB-75, 48 h; summary of the method: as §2
U-251 = experiment: Growth inhibition of human U251 cells after 48 hrs by SRB assay; conditions: U-251, 48 h; summary of the method: as §2
[8] = Growth inhibition of human LOXIMVI cells after 48 hrs by SRB assay; conditions: LOX IMVI; summary of the method: as §1
Malme-3M = experiment: Growth inhibition of human MALME-3M cells after 48 hrs by SRB assay; summary of the method: as §1
M14 = experiment: Growth inhibition of human M14 cells after 48 hrs by SRB assay; conditions: M14, 48 h; summary of the method: as §1
MDA-MB-435 = experiment: Growth inhibition of human MDA-MB-435 cells after 48 hrs by SRB assay; conditions: MDA-MB-435, 48 h; summary of the method: as §1
SK-MEL-2 = experiment: Growth inhibition of human SK-MEL-2 cells after 48 hrs by SRB assay; conditions: SK-MEL-2, 48 h; summary of the method: as §1
SK-MEL-28 = experiment: Growth inhibition of human SK-MEL-28 cells after 48 hrs by SRB assay; conditions: SK-MEL-28, 48 h; summary of the method: as §1
SK-MEL-5 = experiment: Growth inhibition of human SK-MEL-5 cells after 48 hrs by SRB assay; conditions: SK-MEL-5, 48 h; summary of the method: as §1
UACC-62 = experiment: Growth inhibition of human UACC62 cells after 48 hrs by SRB assay; conditions: UACC-62, 48 h; summary of the method: as §2
IGROV-1 = experiment: Growth inhibition of human IGROV1 cells after 48 hrs by SRB assay; conditions: IGROV-1, 48 h; summary of the method: as §1
OVCAR-3 = experiment: Growth inhibition of human OVCAR3 cells after 48 hrs by SRB assay; conditions: OVCAR-3, 48 h; summary of the method: as §1
OVCAR-4 = experiment: Growth inhibition of human OVCAR4 cells after 48 hrs by SRB assay; conditions: OVCAR-4, 48 h; summary of the method: as §1
OVCAR-5 = experiment: Growth inhibition of human OVCAR5 cells after 48 hrs by SRB assay; conditions: OVCAR-5, 48 h; summary of the method: as §1
OVCAR-8 = experiment: Growth inhibition of human OVCAR8 cells after 48 hrs by SRB assay; conditions: OVCAR-8, 48 h; summary of the method: as §1
[9] = Growth inhibition of human NCI-ADR-RES cells after 48 hrs by SRB assay; summary of the method: as §1
SK-OV-3 = experiment: Growth inhibition of human SKOV3 cells after 48 hrs by SRB assay; conditions: SK-OV-3, 48 h; summary of the method: as §1
786-0 = experiment: Growth inhibition of human 786-0 cells after 48 hrs by SRB assay; conditions: 786-0, 48 h; summary of the method: as §1
A498 = experiment: Growth inhibition of human A498 cells after 48 hrs by SRB assay; conditions: A498, 48 h; summary of the method: as §1
ACHN = experiment: Growth inhibition of human ACHN cells after 48 hrs by SRB assay; summary of the method: as §1
CAKI-1 = experiment: Growth inhibition of human Caki1 cells after 48 hrs by SRB assay; conditions: CAKI-1, 48 h; summary of the method: as §1
[10] = Growth inhibition of human RXF393 cells after 48 hrs by SRB assay; conditions: RXF 393, 48 h; summary of the method: as §1
SN12C = experiment: Growth inhibition of human SN12C cells after 48 hrs by SRB assay; summary of the method: as §1
TK-10 = experiment: Growth inhibition of human TK10 cells after 48 hrs by SRB assay; conditions: TK-10, 48 h; summary of the method: as §2
UO-31 = experiment: Growth inhibition of human UO31 cells after 48 hrs by SRB assay; conditions: UO-31, 48 h; summary of the method: as §2
PC-3 = experiment: Growth inhibition of human PC3 cells after 48 hrs by SRB assay; conditions: PC-3, 48 h; summary of the method: as §1
DU-145 = experiment: Growth inhibition of human DU145 cells after 48 hrs by SRB assay; conditions: DU-145, 48 h; summary of the method: as §1
MCF7 = experiment: Growth inhibition of human MCF7 cells after 48 hrs by SRB assay; conditions: MCF7, 48 h; summary of the method: as §1
MDA-MB-231 = experiment: Growth inhibition of human MDA-MB-231/ATCC cells after 48 hrs by SRB assay; conditions: MDA-MB-231, 48 h; summary of the method: as §1
[11] = Growth inhibition of human Hs578T cells after 48 hrs by SRB assay; conditions: Hs-578T; summary of the method: as §1
[12] = Growth inhibition of human BT549 cells after 48 hrs by SRB assay; conditions: BT-549, 48 h; summary of the method: as §1
MDA-MB-468 = experiment: Growth inhibition of human MDA-MB-468 cells after 48 hrs by SRB assay; conditions: MDA-MB-468, 48 h; summary of the method: as §1

Work on `COc1cc(/C=C/c2cc3ccccc3[nH]2)cc(OC)c1OC` yielded a GI50 (CCRF-CEM) of 368 nM, a GI50 (HL-60(TB)) of 347 nM and a GI50 (K562) of 393 nM. The GI50 [1] was 854 nM, the GI50 [2] was 388 nM and the GI50 (SR) was 241 nM. For the same compound, the GI50 (A549) was 624 nM, the GI50 (HOP-62) was 933 nM and the GI50 [3] was 201 nM. The GI50 (NCI-H226) was 559 nM, the GI50 (NCI-H23) was 677 nM and the GI50 (NCI-H460) was 374 nM. The GI50 (NCI-H522) was 294 nM, the GI50 [4] was 343 nM and the GI50 [5] was 2250 nM. The GI50 (HCT-116) was 534 nM, the GI50 (HCT-15) was 469 nM and the GI50 (HT-29) was 335 nM. It also gave a GI50 (KM12) of 436 nM, a GI50 (SW-620) of 333 nM and a GI50 (SF-268) of 708 nM. It also gave a GI50 [6] of 311 nM, a GI50 [7] of 231 nM and a GI50 (SNB-19) of 461 nM. For the same compound, the GI50 (SNB-75) was 329 nM, the GI50 (U-251) was 442 nM and the GI50 [8] was 664 nM. For the same compound, the GI50 (Malme-3M) was 388 nM, the GI50 (M14) was 332 nM and the GI50 (MDA-MB-435) was 150 nM. It also gave a GI50 (SK-MEL-2) of 426 nM, a GI50 (SK-MEL-28) of 944 nM and a GI50 (SK-MEL-5) of 305 nM. For the same compound, the GI50 (UACC-62) was 465 nM, the GI50 (IGROV-1) was 504 nM and the GI50 (OVCAR-3) was 234 nM. For the same compound, the GI50 (OVCAR-4) was 691 nM, the GI50 (OVCAR-5) was 963 nM and the GI50 (OVCAR-8) was 587 nM. For the same compound, the GI50 [9] was 365 nM, the GI50 (SK-OV-3) was 676 nM and the GI50 (786-0) was 802 nM. It also gave a GI50 (A498) of 281 nM, a GI50 (ACHN) of 620 nM and a GI50 (CAKI-1) of 382 nM. It also gave a GI50 [10] of 275 nM, a GI50 (SN12C) of 1640 nM and a GI50 (TK-10) of 21600 nM. For the same compound, the GI50 (UO-31) was 172 nM, the GI50 (PC-3) was 381 nM and the GI50 (DU-145) was 384 nM. It also gave a GI50 (MCF7) of 395 nM, a GI50 (MDA-MB-231) of 1300 nM and a GI50 [11] of 257 nM. For the same compound, the GI50 [12] was 938 nM and the GI50 (MDA-MB-468) was 285 nM.
